Experimental data taken from ChEMBL document CHEMBL1128450, “Mononucleoside phosphotriester derivatives with S-acyl-2-thioethyl bioreversible phosphate-protecting groups: intracellular delivery of 3'-azido-2',3'-dideoxythymidine 5'-monophosphate” (J Med Chem, 1995).
Values joined by “and” are separate entries in the source; they are usually repeats but may differ in a detail not shown here. Identical values can stand only once.

Columns and labels:
[1] = Half life evaluated in Total Cell Extract(TCE).; assay type: ADME; conditions: for half-life: total cell extract (TCE)
Procedure, shortened: (§1)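 Compounds at 5 × 10⁻⁵ M initial were incubated at 37 °C in total cell extract from CEM-SS cells. Crude aliquots were analysed by on-line precolumn-cleaning HPLC, with and without ion-pairing reagent, on a C18 column using an ammonium acetate/acetonitrile gradient, with areas read at 266 nm. Half-lives came from pseudo-first-order rate constants fitted to kinetic models by exponential regression.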

CEM-SS [2] = test: Antiviral activity in CEM-SS cell line infected with HIV-1 and cytotoxic concentration required to reduce the viability of uninfected cells by 50%; assay type: functional; conditions: Homo sapiens
Procedure, shortened: (§2)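 Uninfected cells were exposed to compound for 5 days, and viability was read by colorimetric MTT test. Values average at least three separate experiments.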

CEM-SS [3] = test: Antiviral activity in CEM-SS cell line infected with HIV-1 and Concentration required to inhibit the replication of HIV-1 by 50% was determined; assay type: functional, cell-based; conditions: Homo sapiens
Procedure, shortened: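 Cells infected with HIV-LAI at 100 TCID50 for 30 min, washed twice, then cultured with a range of compound concentrations for 5 days (6 days for CEM/TK⁻). Virus production was read as reverse transcriptase activity in the culture supernatant. EC50 was taken from a median effect plot of the dose–effect data, averaging at least three separate experiments.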

MT4 [4] = test: Antiviral activity in MT-4 cell line infected with HIV-1 and Concentration required to inhibit the replication of HIV-1 by 50% was determined; assay type: functional, cell-based; conditions: Homo sapiens
Procedure, shortened: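 HIV-1 IIIB at 50 TCID50 adsorbed to MT-4 cells for 30 min, followed by two washes and 5 days of culture with graded compound concentrations. Protection from virus-induced cytopathogenicity was read by MTT reduction to formazan. EC50 was taken from a median effect plot, averaging at least three separate experiments.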

MT4 [5] = test: Antiviral activity in MT-4 cell line infected with HIV-1 and cytotoxic concentration required to reduce the viability of uninfected cells by 50%; assay type: functional; conditions: Homo sapiens; procedure, shortened: as §2
[6] = Selectivity Index measured as the ratio of CC50(CEM-SS) to EC50(CEM-SS).; assay type: functional
[7] = Selectivity Index measured as the ratio of CC50(CEM/TK) to EC50(CEM/TK).; assay type: functional
[8] = Half life evaluated in Culture Medium(CM); assay type: ADME; conditions: for half-life: culture medium (CM)
Procedure, shortened: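 Compounds at 5 × 10⁻⁵ M initial were incubated at 37 °C in RPMI 1640 with 10% heat-inactivated fetal calf serum. Crude aliquots were analysed by on-line ISRP precolumn-cleaning HPLC, with and without tetrabutylammonium ion-pairing, on a C18 column using an ammonium acetate pH 6.0/acetonitrile gradient. Species were quantified from peak areas at 266 nm. Half-lives were derived from pseudo-first-order rate constants fitted by mono- or polyexponential regression.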

CEM/TK- (Homo sapiens) [9] = test: Antiviral activity in CEM/TK cell line infected with HIV-1 and Concentration required to inhibit the replication of HIV-1 by 50% was determined
CEM/TK- (Homo sapiens) [10] = test: Antiviral activity in CEM/TK cell line infected with HIV-1 and cytotoxic concentration required to reduce the viability of uninfected cells by 50%
[11] = Half life evaluated in Total Cell Extract(TCE) for determination 1.; assay type: ADME; procedure, shortened: as §1
[12] = Half life evaluated in Total Cell Extract(TCE) for determination 2.; assay type: ADME; procedure, shortened: as §1
[13] = Half life evaluated in Total Cell Extract(TCE) for determination 3.; assay type: ADME; procedure, shortened: as §1

Row | Structure (SMILES) | half-life [1] | CC50 (CEM-SS [2]) | EC50 (CEM-SS [3]) | EC50 (MT4 [4]) | CC50 (MT4 [5]) | Selectivity index [6] | Selectivity index [7] | half-life [8] | EC50 (CEM/TK- (Homo sapiens) [9]) | CC50 (CEM/TK- (Homo sapiens) [10]) | T1/2 [1] | T1/2 [8] | half-life [11] | half-life [12] | half-life [13]
1 | Cc1cn(C2CC(N=[N+]=[N-])C(COP(=O)(OCCSC(=O)C(C)(C)C)OCCSC(=O)C(C)(C)C)O2)c(=O)[nH]c1=O (centres undefined) | 1.05 h | > 10 µM | 0.015 µM | 0.81 µM | > 10 µM | > 670 | > 22 | 103 h | 0.45 µM | > 10 µM | – | – | – | – | –
2 | Cc1cn([C@H]2C[C@H](N=[N+]=[N-])[C@@H](COP(=O)(O)O)O2)c(=O)[nH]c1=O [AZIDOTHYMIDINE MONOPHOSPHATE] | 4 h | – | – | – | – | – | – | 50 h | – | – | 4 h | 72 h and 67 h | – | – | –
3 | Cc1cn(C2CC(N=[N+]=[N-])C(COP(=O)(O)OCCS)O2)c(=O)[nH]c1=O (centres undefined) | – | – | – | – | – | – | – | – | – | – | – | – | 2.3 h | 9 h | 10.5 h
4 | Cc1cn(C2CC(N=[N+]=[N-])C(COP(=O)(OCCSSCCO)OCCSSCCO)O2)c(=O)[nH]c1=O (centres undefined) | – | > 100 µM | 0.023 µM | 0.054 µM | > 100 µM | > 4300 | > 180 | – | 0.55 µM | > 100 µM | – | – | – | – | –
5 | Cc1cn([C@H]2C[C@H](N=[N+]=[N-])[C@@H](CO)O2)c(=O)[nH]c1=O [ZIDOVUDINE] | – | > 100 µM | 0.006 µM | 0.017 µM | 75 µM | > 17300 | – | – | > 100 µM | > 100 µM | – | – | – | – | –
6 | Cc1cn(C2CC(N=[N+]=[N-])C(COP(=O)(OCCSC(=O)C(C)C)OCCSC(=O)C(C)C)O2)c(=O)[nH]c1=O (centres undefined) | 0.75 h | > 10 µM | 0.046 µM | 0.048 µM | > 10 µM | > 200 | > 17 | 9 h | 0.52 µM | > 10 µM | – | – | – | – | –
7 | Cc1cn(C2CC(N=[N+]=[N-])C(COP(=O)(OCOC(=O)C(C)(C)C)OCOC(=O)C(C)(C)C)O2)c(=O)[nH]c1=O (centres undefined) | – | 67 µM | 0.077 µM | 0.052 µM | 59 µM | 860 | 250 | – | 0.255 µM | 65.5 µM | – | – | – | – | –
8 | CC(=O)SCCOP(=O)(OCCSC(C)=O)OCC1OC(n2cc(C)c(=O)[nH]c2=O)CC1N=[N+]=[N-] (centres undefined) | < 0.0833 h | 93 µM | 0.022 µM | 0.05 µM | 67 µM | 4300 | > 2050 | 9 h | 0.049 µM | > 100 µM | – | – | – | – | –
9 | Cc1cn(C2CC(N=[N+]=[N-])C(COP(=O)(OCCSC(=O)c3ccccc3)OCCSC(=O)c3ccccc3)O2)c(=O)[nH]c1=O (centres undefined) | – | > 1 µM | 0.125 µM | 0.076 µM | > 1 µM | > 8 | > 4 | – | 0.32 µM | > 1 µM | – | – | – | – | –
10 | Cc1cn(C2CC(N=[N+]=[N-])C(COP(=O)(O)OCCSC(=O)C(C)C)O2)c(=O)[nH]c1=O (centres undefined) | 7.1 h | – | – | – | – | – | – | 12.3 h | – | – | – | – | – | – | –
11 | Cc1cn(C2CC(N=[N+]=[N-])C(COP(=O)(O)OCCSC(=O)C(C)(C)C)O2)c(=O)[nH]c1=O (centres undefined) | 7.2 h | – | – | – | – | – | – | 21.3 h | – | – | – | – | – | – | –
12 | CC(=O)SCCOP(=O)(O)OCC1OC(n2cc(C)c(=O)[nH]c2=O)CC1N=[N+]=[N-] (centres undefined) | < 0.0833 h | – | – | – | – | – | – | 8.9 h | – | – | – | – | – | – | –
